# Compound activity from PubChem.
# Rows were chosen to be rich in hits. Some 3.8% of all compounds tested hit in one or more screens of this group.
# KCNQ1 inh = inhibitors of human KCNQ1 channel, primary screen, cell-based, thallium flux, high-throughput; B-score at 10 µM; hit rate 1.3% among 310,000; Potassium voltage-gated channel subfamily KQT member 1 (Homo sapiens), P51787; CHO-K1 KCNQ1, FluxOR thallium flux fluorescence; active compounds read high; AID 2642, 2010;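 active means compounds whose thallium flux B-score, printed positive for inhibition, exceeds three library SD while starting fluorescence stays within three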;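 further: channel opened by potassium depolarization with thallium stimulus after 20 min compound exposure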
# KCNK3 inh = human KCNK3 channel inhibitors, primary screen, CHO cells, FluxOR thallium flux, B-score. FluxOR fluorescence; active compounds read low. B-score at 10 µM. hit rate 0.84% among 340,000. AID 602410, 2012;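 active means B-score under library mean minus 4 SD, starting fluorescence ratio at most library mean plus 5 SD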;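 further: more negative B-score means stronger inhibition of thallium flux through KCNK3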
# Target sequence (O14649 whole entry, looked up): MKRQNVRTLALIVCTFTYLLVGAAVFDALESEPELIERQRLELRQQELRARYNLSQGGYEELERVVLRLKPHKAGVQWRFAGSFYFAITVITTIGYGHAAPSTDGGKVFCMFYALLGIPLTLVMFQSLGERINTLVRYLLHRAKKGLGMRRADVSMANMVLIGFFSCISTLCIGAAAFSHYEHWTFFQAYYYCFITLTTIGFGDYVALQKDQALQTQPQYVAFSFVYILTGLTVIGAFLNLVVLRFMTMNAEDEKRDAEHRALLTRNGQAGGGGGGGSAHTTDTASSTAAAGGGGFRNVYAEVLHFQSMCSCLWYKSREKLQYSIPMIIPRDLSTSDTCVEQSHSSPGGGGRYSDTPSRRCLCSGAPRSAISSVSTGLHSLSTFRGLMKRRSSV
# hERG rescue = hERG rescue from dofetilide block, primary screen, cell-based, CHO-hERG, FluxOR thallium flux, dofetilide IC70 | Voltage-gated inwardly rectifying potassium channel KCNH2 (Homo sapiens), Q12809 | dofetilide IC70 present | activation (rescue from dofetilide block), less the hit threshold, % at 10 µM | hit rate 0.51% among 310,000 | AID 1511, 2009;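 active means activation above the mean of controls blocked by dofetilide plus 5 SD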;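 further: thallium influx through hERG after potassium depolarization seen as dye fluorescence rise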
# KCNQ1 pot = potentiators or activators of KCNQ1 channel, primary screen, cell-based, thallium flux, high-throughput; Potassium voltage-gated channel subfamily KQT member 1 (Homo sapiens), P51787; CHO-K1 KCNQ1, thallium flux FluxOR fluorescence; active compounds read high; B-score at 10 µM; hit rate 0.35% among 310,000; AID 2648, 2010;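 active means fluorescence ratio B-score, a plate-corrected score, at least three library SD, with initial intensity B-score within 5 SD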
#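 Assay system: CHO-K1 cells stably expressing KCNQ1; Medium: assay buffer with matched DMSO; Also added: K+/Tl+ depolarizing stimulus; Dosing: single dose; Timing: dye 90 min, compound 20 min, room temperature; Measured by: kinetic FluxOR thallium fluorescence, 10-s 1-Hz baseline, 110-s post-stimulus read; Read-out: peak-minus-minimum fluorescence over initial fluorescence, negative-control normalized, B-scored.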
# KCNK9 block = KCNK9 potassium channel inhibitors, primary screen, HEK293 cells, thallium flux. hit rate 1.2% among 310,000. FluxOR thallium flux fluorescence; active compounds read low. B-score at 10 µM;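 active means ratio B-score over 3 SD below the library mean, with starting fluorescence within 5 SD of its mean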;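 further: negative B-score means less thallium flux so channel inhibition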
# Kir21 block = inhibitors of mouse Kir2.1 inward-rectifier potassium channel | AID 1672, 2009 | B-score at 10 µM | hit rate 0.85% among 310,000 | HEK293-Kir2.1, FluxOR thallium flux fluorescence; active compounds read low | Inward rectifier potassium channel 2 (Mus musculus), P35561;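 active means fluorescence ratio B-score at or below minus 3 SD of library scores, with starting-brightness B-score within 2 SD, cut at about -4.2 in these data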;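 further: channel flux triggered by added potassium and thallium sulfate stimulus; B-score of peak minus minimum fluorescence over baseline after thallium stimulus; more negative B-score means stronger Kir2.1 block with less thallium influx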
# KCNK9 block conf = KCNK9 potassium channel inhibitors, confirmation, HEK293 cells, thallium flux, duplicate; shares compounds with KCNK9 block; FluxOR thallium flux fluorescence; inhibition, % at 10 µM; hit rate 43% among 4,900;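 active means thallium signal inhibited by more than 5 SD of the compound-free buffer control wells, on both duplicate plates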;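 further: 0% = assay buffer control wells without compound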
# Kir21 sel = mouse Kir2.1 channel inhibition, confirmation, selectivity assay for KCNK9 modulator project, cell-based, HEK293, thallium flux; hit rate 4% among 4,900; Kir2.1 cells, FluxOR thallium flux fluorescence; inhibition, % at 10 µM; shares compounds with KCNK9 block;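 active means thallium signal drop more than 5 SD beyond the mean of the no-compound control wells, seen in both duplicate plates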;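 further: signal is fluorescence rise after thallium addition divided by baseline fluorescence; plate controls were assay buffer only for no effect and full block by chlorpromazine control for full effect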
# HEK293 Tl ctr = thallium flux in non-induced HEK293 cells, confirmation, counter-screen for KCNK9 inhibitor project, cell-based, second counter screen, non-induced KCNK9-HEK293. shares compounds with KCNK9 block. FluxOR thallium flux. inhibition, % at 10 µM. hit rate 40% among 4,900. AID 492997, 2010;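 active means thallium signal drop beyond 5 SD of the untreated control mean, on both duplicate plates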;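 further: plate controls were buffer only IC0 wells for no effect and SID17386958 at its maximal inhibitory level for full effect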
# Starred values were filed as active, the others as inactive; i = inactive; x = no result given.
SMILES,KCNQ1 inh,KCNK3 inh,hERG rescue,KCNQ1 pot,KCNK9 block,Kir21 block,KCNK9 block conf,Kir21 sel,HEK293 Tl ctr
COc1ccccc1/C=C/C=C(\C#N)C(=O)NC(C)c1ccccc1 (stereo not given),i,i,-9,i,i,-0.07,i,i,i
O=C(c1cc2sccc2n1Cc1ccc(F)cc1)N1CCCc2ccccc21,i,i,-8,i,-10*,0.71,51%*,i,37%*
CCOc1ccccc1NC(=O)c1nc(-c2ccccc2)oc1C,i,i,-4,i,-12*,0.06,i,i,25%*
Cc1ccc(C)c(N2CCN(C(=O)CCS(=O)(=O)c3ccc4c(c3)oc(=O)n4C)CC2)c1,i,i,-9,i,i,0.85,i,i,i
CS(=O)(=O)Nc1ccc(C2=NN(S(=O)(=O)c3ccc(F)cc3)C(c3ccco3)C2)cc1 (stereo not given),i,i,-13,i,-10*,-2,38%*,i,i
C=CCOc1c(CNc2ccc(S(N)(=O)=O)cc2)cccc1OC,i,i,-6,i,i,2,x,x,x
Cc1occc1C(=O)NCCCCNC(=O)c1ccoc1C,i,i,-9,i,i,-0.34,x,x,x
CCOC(=O)/C(=N/Nc1ccccc1OC)N1CCCc2ccccc21,i,i,2,i,i,1.4,i,i,i
C#CCCOC(=O)N1C2=NC(C(=O)OC)=C(C(=O)OC)[C@@H]3N(Cc4ccccc4)c4ccccc4[C@]23C[C@H]1C(=O)OC,i,i,-6,i,-9.5*,0.34,51%*,i,34%*
O=[N+]([O-])c1ccc(F)cc1OCc1cccc(S(=O)(=O)N2CCOCC2)c1,i,i,-21,i,i,-1.2,x,x,x
CCN(CC)C(=O)Oc1nnc(SC(C)C)n1-c1ccc(Cl)c(Cl)c1,i,i,-11,i,i,2.2,x,x,x
O=c1[nH]cnc2c1c(-c1ccccc1)cn2-c1cccc(Cl)c1,i,i,-4,i,-13*,2,52%*,i,i
O=C(c1ccc(-c2ccccc2)cc1)C1CCCN(C(=O)c2ccncc2)C1 (stereo not given),i,i,-12,i,i,0.73,x,x,x
CCn1nnnc1SCC(=O)N1c2ccccc2Sc2ccccc21,i,i,1,i,i,-0.52,i,i,i
O=C1NC(=Nc2ccccc2)S/C1=C\c1ccccc1,i,i,-4,i,i,0.18,x,x,x
CCC(=O)NC(=S)NNC(=O)c1ccc(O)cc1,i,i,-5,i,-8.2*,-0.84,i,i,27%*
CN(Cc1ccccc1)c1nc(N)c([N+](=O)[O-])c(NCc2ccccc2)n1,i,i,-11,i,-10*,-4.5*,57%*,i,57%*
COc1ccc2c(c1)c(CC(=O)OC(C)C(=O)N(C)C)c(C)n2C(=O)c1ccc(Cl)cc1 (stereo not given),i,i,-12,i,i,0.57,i,i,i
CCN(CC)S(=O)(=O)c1cc(C(=O)N2CCc3ccccc32)ccc1Cl,i,i,-13,i,i,-0.78,i,i,i
COc1ccc(C)cc1NC(=O)CNC(=O)[C@@H]1Cc2ccccc2CN1,i,i,-7,i,i,0.22,x,x,x
CN(C)/C=C1/N=C(c2ccccc2)OC1=O,i,i,-3,i,i,0.1,x,x,x
CC(C)(C)n1nnnc1C(c1cccs1)N1CCCc2ccccc21 (stereo not given),i,i,-7,i,-9.9*,0.76,i,i,i
CC[n+]1c(/C=C/N(C)c2ccccc2)n(-c2ccccc2)c2ccc(-c3nc4ccccc4s3)cc21,15*,-9.7*,-31,i,-16*,-7*,90%*,78%*,76%*
Cc1ccccc1C(=O)Oc1ccc2ccc(O)cc2c1,i,i,-7,i,i,0.38,x,x,x
CCC(C)(C)C1CCc2c(sc(NC(=O)c3ccccc3C(=O)O)c2C#N)C1 (stereo not given),i,i,15*,9*,i,0.38,i,i,i
SMILES,KCNQ1 inh,KCNK3 inh,hERG rescue,KCNQ1 pot,KCNK9 block,Kir21 block,KCNK9 block conf,Kir21 sel,HEK293 Tl ctr
CN(C(=O)COc1cc(=O)n(C)c2ccccc12)c1ccc(Cl)cc1,i,i,-12,i,i,-0.56,x,x,x
CC1(c2nnc(Cc3ccccc3)o2)CC(c2cccc(F)c2)=NO1 (stereo not given),i,i,-2,i,i,-0.02,x,x,x
CN(CCOc1ccc(Cl)cc1)CC(O)c1ccccc1 (stereo not given),i,i,-4,i,i,0.02,x,x,x
COCCCn1c(C)nnc1-c1cnn(-c2ccccc2)c1N,i,i,-8,i,i,-0.29,x,x,x
COc1ccc(OC)c(/C=N/c2c(-c3ccc(O)c(OC)c3)nc3ccccn23)c1,i,i,-6,i,-14*,1.3,i,i,i
COc1ccc(CNC(=O)C[C@H]2C(=O)N(c3ccccc3)C[C@@H]2Cc2ccccc2)cc1,i,i,-5,i,-9.9*,-1.1,60%*,i,i
CCOC(=O)N/N=C/c1c(C)nn(-c2cccc(C(F)(F)F)c2)c1Cl,i,i,-4,i,i,1,x,x,x
CC(c1cccs1)N(C(=O)Nc1ccccc1)C1CCCCC1 (stereo not given),i,i,-20,i,i,-0.33,i,i,i
NS(=O)(=O)c1ccc(NC(=S)Nc2ccn(Cc3cccc4ccccc34)n2)cc1,i,i,-4,i,i,-1.1,i,i,i
O=C(NNc1ccc(O)cc1)c1ccc(Br)cc1,i,i,-4,i,i,-1.6,x,x,x
NCC(c1ccccc1Cl)c1c[nH]c2ccccc12 (stereo not given),i,i,-5,i,i,-0.73,x,x,x
Cc1ccc2nc(-c3ccccc3)c(CN3CCN(c4ccccc4F)CC3)n2c1,i,i,-4,i,i,0.73,i,i,i
